The results in this text go back to ChEMBL document CHEMBL4477197, “Antitumor Activity of Spicatoside A by Modulation of Autophagy and Apoptosis in Human Colorectal Cancer Cells” (J Nat Prod, 2016).

In general, IC50 refers to the concentration that gives 50% inhibition. A low value points to higher potency. One may read the inhibition in vivo as the percentage by which the read-out fell short of the control.

Active and inactive are the calls of the source. No cut-off for these calls is given here.

Series [1] has as its system HCT-116. The experiment in a line: Antiproliferative activity against human HCT116 cells after 24 to 72 hrs by SRB assay. Type of series: functional, cell-based. The method, boiled down:
(§1)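 Cells from ATCC were grown at 37 °C in 5% CO2, in RPMI 1640 (A549, HCT116, SNU-638) or DMEM (MDA-MB-231, SK-HEP-1, MRC5) with 10% FBS. They were seeded at 6 × 10^3 cells/well for 24 h, then exposed for 72 h. Cells were TCA-fixed, stained with 0.4% SRB, and read at 515 nm against day-zero plates. IC50 came from nonlinear regression, as means ± SD.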
On the technique in general: Sulforhodamine B stains cellular protein and so reports cell mass.

In the next series the test system is MRC5. The experiment in a line: Antiproliferative activity against human MRC5 cells after 24 to 72 hrs by SRB assay. Type of series: cell-based. In a few lines:
as §1

The test system of series [2] is HCT-116. The experiment in a line: Induction of autophagy in human HCT116 cells assessed as upregulation of LAMP1 expression at 10 to 30 uM after 24 hrs by Western blot analysis. It is filed as functional, cell-based. The method, boiled down:
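HCT116 cells were cultured 24 h with the indicated concentrations. Lysates were made in SDS buffer with NaF and orthovanadate and quantified by BCA; 10–30 μg protein was separated by 6–15% SDS-PAGE and transferred to PVDF. After 5% BSA blocking, blots were probed for LC3-II, beclin 1, p62, LAMP1 and cathepsin D, with ECL detection.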

Series [3] in a line: Inhibition of PI3K/Akt/mTOR in human HCT116 cells assessed as downregulation of PI3K p101 at 10 to 30 uM after 24 hrs by Western blot analysis. It is filed as cell-based. The method, boiled down: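 HCT116 cells were lysed after 24 h with the indicated concentrations. PI3K, PTEN, Akt and mTOR were immunoblotted (SDS-PAGE, PVDF, 5% BSA block, ECL).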
(In western blotting, separated proteins are transferred to a membrane and probed.)

The nature of series [4]: Inhibition of PI3K/Akt/mTOR in human HCT116 cells assessed as suppression of Akt phosphorylation at Ser473 at 10 to 30 uM after 24 hrs by Western blot analysis. Type of series: cell-based. The method, boiled down:
(§2)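 HCT116 cells (RPMI 1640, 10% FBS, 37 °C, 5% CO2) exposed to the compound for 24 h, then lysed in 2× SDS sample buffer with NaF and orthovanadate and boiled. BCA-normalised protein (10−30 μg) run on 6−15% SDS-PAGE and blotted to PVDF. Blocked in 5% BSA/PBS-Tween, probed for PI3K, PTEN, Akt and mTOR, and detected by ECL. Blots are representative of three determinations.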

Series [5] is described as follows: Inhibition of PI3K/Akt/mTOR in human HCT116 cells assessed as suppression of mTOR phosphorylation at Ser2448 at 10 to 30 uM after 24 hrs by Western blot analysis. It is filed as cell-based. The method, boiled down: as §2
For series [6], the target named is Mitogen-activated protein kinase; ERK1/ERK2 (Homo sapiens) (UniProt P27361+P28482). The experiment in a line: Inhibition of ERK1/2 phosphorylation in human HCT116 cells after 24 hrs by Western blot analysis. It is filed as cell-based.
Sequence of Mitogen-activated protein kinase; ERK1/ERK2 (Homo sapiens) (P27361 whole entry, looked up): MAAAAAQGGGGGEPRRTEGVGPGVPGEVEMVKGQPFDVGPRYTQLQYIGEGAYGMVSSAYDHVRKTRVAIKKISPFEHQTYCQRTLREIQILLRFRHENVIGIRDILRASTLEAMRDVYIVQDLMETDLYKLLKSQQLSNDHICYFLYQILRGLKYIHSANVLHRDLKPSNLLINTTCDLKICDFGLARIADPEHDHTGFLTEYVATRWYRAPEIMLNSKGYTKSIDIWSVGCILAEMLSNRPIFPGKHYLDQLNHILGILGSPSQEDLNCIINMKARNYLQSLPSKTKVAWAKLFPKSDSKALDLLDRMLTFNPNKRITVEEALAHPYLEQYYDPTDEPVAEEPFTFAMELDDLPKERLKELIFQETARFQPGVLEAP
Sequence of Mitogen-activated protein kinase; ERK1/ERK2 (Homo sapiens) (P28482 whole entry, looked up): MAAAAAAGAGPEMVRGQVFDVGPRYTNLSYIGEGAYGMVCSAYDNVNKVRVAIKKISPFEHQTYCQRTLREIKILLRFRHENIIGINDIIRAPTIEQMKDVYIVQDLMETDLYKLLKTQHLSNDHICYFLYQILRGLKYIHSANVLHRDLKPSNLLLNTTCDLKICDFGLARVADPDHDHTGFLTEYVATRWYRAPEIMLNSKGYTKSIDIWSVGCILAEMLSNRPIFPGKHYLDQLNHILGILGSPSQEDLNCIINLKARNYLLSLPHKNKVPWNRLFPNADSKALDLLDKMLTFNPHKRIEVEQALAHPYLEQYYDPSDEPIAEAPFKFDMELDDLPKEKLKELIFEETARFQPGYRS
Series [7] addresses Cellular tumor antigen p53 (Homo sapiens) (UniProt P04637). Briefly: Induction of p53 expression in human HCT116 cells after 24 hrs by Western blot analysis. Type of series: cell-based.
Series [8] deals with HCT-116. The experiment in a line: Induction of apoptosis in human HCT116 cells at 30 uM after 48 hrs by Annexin V-FITC/propidium iodide staining based flow cytometry. It is filed as functional. In a few lines: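 HCT116 cells were treated 48 h, then resuspended in binding buffer at 1 × 10^6 cells/mL. They were stained with annexin V-FITC and PI for 20 min at room temperature in the dark, diluted and analyzed immediately by flow cytometry for annexin V-positive cells. n = 3.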
Background: A flow cytometer gives signals particle by particle.

Series [9] has as its system HCT-116. The experiment in a line: Induction of apoptosis in human HCT116 cells assessed as upregulation of Bax levels at 10 to 30 uM after 48 hrs by Western blot analysis. Type of series: functional, cell-based.
Series [10] deals with HCT-116. Briefly: Induction of apoptosis in human HCT116 cells assessed as activation of caspase 8 at 10 to 30 uM after 48 hrs by Western blot analysis. It is filed as functional, cell-based. The method, boiled down:
(§3)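 HCT116 cells were treated with the indicated concentrations for 48 h. Lysates were prepared in SDS sample buffer and 10–30 μg protein was separated by SDS-PAGE, blotted to PVDF and blocked in 5% BSA. Cleaved caspase-8, -9, -3 and PARP were detected by ECL.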

Series [11] concerns HCT-116. The experiment in a line: Induction of apoptosis in human HCT116 cells assessed as activation of PARP cleavage at 10 to 30 uM after 48 hrs by Western blot analysis. Type of series: functional, cell-based. In a few lines: as §3
Series [12] concerns HCT-116. Briefly: Growth inhibition of human HCT116 cells at 5 to 40 uM in presence of autophagy inhibitor 3-MA after 48 hrs by SRB assay. It is filed as functional, cell-based. In a few lines:
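SRB proliferation assay on HCT116 cells given graded concentrations for 48 h with or without 2 mM 3-MA. Cells were TCA-fixed, stained with 0.4% SRB, solubilized in 10 mM Tris pH 10.0 and read at 515 nm. Growth was normalized to day-zero and vehicle wells. Means ± SD, n = 3.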

Series [13] has as its system HCT-116. The experiment in a line: Antitumor activity against human HCT116 cells xenografted in BALB/c-nu mouse assessed as inhibition of tumor volume at 2.5 mg/kg, ip administered three times per week for 28 days measured every 3 to 4 days of dosing relative to control. It is filed as functional. The conditions noted are these: HCT-116, ip. The method, boiled down:
(§4)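 HCT116 cells (2 × 106 in 200 μL medium) injected subcutaneously into the right flank of nude mice; at ~200 mm3, mice randomized into groups of five. Compound at 2.5 or 5 mg/kg, dissolved in normal saline with 0.5% Tween 80, given ip three times weekly for 28 days; vehicle controls got equal volume. Tumor volume measured by caliper every 3–4 days.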

Series [14] has as its system HCT-116. The experiment in a line: Antitumor activity against human HCT116 cells xenografted in BALB/c-nu mouse assessed as inhibition of tumor volume at 5 mg/kg, ip administered three times per week for 28 days measured every 3 to 4 days of dosing relative to control. Type of series: functional. The following applies: HCT-116, ip. The method, boiled down:
as §4

Series [15] is described as follows: Toxicity in BALB/c-nu mouse xenografted with human HCT116 cells assessed as overt toxicity at 2.5 to 5 mg/kg, ip administered three times per week for 28 days measured during compound dosing relative to control. It is filed as organism-based. The following applies: in vivo, 672 h. The method, boiled down:
(§5)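 Nude mice carried subcutaneous flank HCT116 implants (2 × 10^6 cells in 200 μL medium). At about 200 mm3 they were randomised into groups of five. Compound at 2.5 or 5 mg/kg in saline with 0.5% Tween 80 was given ip three times weekly for 4 weeks; controls received vehicle. Body weight was monitored throughout for toxicity.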

The nature of series [16]: Toxicity in BALB/c-nu mouse xenografted with human HCT116 cells assessed as change in body weight at 2.5 to 5 mg/kg, ip administered three times per week for 28 days measured during compound dosing relative to control. Type of series: organism-based. The conditions noted are these: in vivo, 672 h. In a few lines:
as §5

A further series relates to Mus musculus. Briefly: Inhibition of Ki-67 expression in human HCT116 cells xenografted in BALB/c-nu mouse at 2.5 to 5 mg/kg, ip administered three times per week for 28 days measured post dosing by hematoxylin staining based inverted phase-contrast microscopy. It is filed as functional, organism-based. In a few lines: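 Day-28 xenograft tumors were fixed in 4% paraformaldehyde, paraffin-embedded and serially sectioned. Sections were deparaffinized, rehydrated, antigen-retrieved and immunostained for Ki-67 with HRP detection, then counterstained with hematoxylin. Slides were viewed by inverted phase-contrast microscopy at 200×.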

Sequence of Cellular tumor antigen p53 (Homo sapiens) (P04637 whole entry, looked up): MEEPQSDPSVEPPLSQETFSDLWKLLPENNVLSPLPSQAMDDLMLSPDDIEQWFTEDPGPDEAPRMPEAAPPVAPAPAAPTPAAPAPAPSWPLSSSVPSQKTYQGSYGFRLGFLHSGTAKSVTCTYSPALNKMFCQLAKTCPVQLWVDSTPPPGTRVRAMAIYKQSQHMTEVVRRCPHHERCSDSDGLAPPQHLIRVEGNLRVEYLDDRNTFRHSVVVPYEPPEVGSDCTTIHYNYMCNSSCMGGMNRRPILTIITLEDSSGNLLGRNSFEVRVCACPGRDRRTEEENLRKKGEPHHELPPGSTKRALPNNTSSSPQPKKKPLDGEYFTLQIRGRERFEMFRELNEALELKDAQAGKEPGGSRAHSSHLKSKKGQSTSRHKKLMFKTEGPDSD

On to `C[C@H]1CC[C@@]2(OC1)O[C@H]1C[C@H]3[C@@H]4CC=C5C[C@@H](O)C[C@@H](O[C@@H]6O[C@H](C)[C@H](O)[C@H](O[C@@H]7OC[C@@H](O)[C@H](O)[C@H]7O)[C@H]6O[C@@H]6O[C@H](CO)[C@@H](O)[C@H](O)[C@H]6O)[C@]5(C)[C@H]4CC[C@]3(C)[C@H]1[C@@H]2C`, for which the IC50 in the series with HCT-116 [1] came out at 13.8 µM; with MRC5, 82 µM. Moreover, the result in the series on HCT-116 [2], with HCT-116 [9], in the series with HCT-116 [10] and with HCT-116 [11] was Active. The inhibition result (in [3]; in [4]; in series [5]; in the series on Mus musculus) was “Active” throughout. For the same compound, the inhibition result in [6] was “Dose-dependent effect”. The Activity entry in series [7] is “Dose-dependent effect”; in the series on HCT-116 [8] it was 24.58%; in [15], “Non-Toxic”; in [16], “Non-Toxic”. Besides, the “growth inhibition (GI)” value with HCT-116 [12] was “Active”. Moreover, the inhibition in vivo at 2.5 mg/kg with HCT-116 [13] came out at 38.8%. Also, the inhibition in vivo at 5 mg/kg in the series on HCT-116 [14] came to 57.5%.
